Assay results as given in article PMC6900552 (Acta Pharmaceutica Sinica. B, 2019).
Where two headings read alike, the source gives them in different places.

Columns and labels:
HepG2 cells = assay: DiI-LDL uptake assay; type: cell-based, human; details: 5 μmol/L, 24 h, then 20 μg/mL DiI-LDL 4 h, fold of vehicle
Procedure, shortened: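 Washes: PBS/0.4% albumin ×2, PBS ×3. Isopropanol extraction 20 min RT; fluorescence ex 520/em 570 nm; residual cells lysed in 0.5 mol/L NaOH for protein determination.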

PCSK9 mRNA [1] = details: read-out: IC50 of decreasing PCSK9 mRNA level; cited from earlier work
[2] = 32 hypercholesterolemic patients, 3 months of treatment; cited from earlier work
[3] = cited from earlier work
[4] = biological target: beta-1 adrenergic receptor (Homo sapiens, UniProt P08588); assay: Calcium mobilization assay, β1 adrenergic receptor antagonist activity; type: cell-based; details: HEK293 β1-AR/Gα16 cells
Procedure, shortened: (§1)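 HEK293 cells stably co-expressing the receptor and Gα16 were seeded in 96-well plates and grown 24 h. Cells were loaded with 2 μmol/L Fluo-4 AM in HBSS (pH 7.4, BSA 5 g/L, sulfinpyrazone 250 μmol/L) at 37 °C for 45 min. Test compound was added for 10 min at RT, then the respective agonist. Calcium signal was read at ex 485/em 525 nm. IC50 came from nonlinear-regression dose–response curves.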

dopamine D1 = dopamine D1 (Homo sapiens, UniProt P21728); assay: Calcium mobilization assay, dopamine D1 antagonist activity; type: cell-based; details: HEK293 D1/Gα16 cells
Procedure, shortened: as §1

dopamine D2 = dopamine D2 (Homo sapiens, UniProt P14416); assay: Calcium mobilization assay, dopamine D2 antagonist activity; type: cell-based; details: HEK293 D2/Gα16 cells
Procedure, shortened: as §1

[5] = biological target: serotonin 5-HT1B receptor (Homo sapiens, UniProt P28222); assay: Whole-cell binding assay, 5-HT1B
Procedure, shortened: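 CHO-K1 cells stably expressing 5-HT1B were seeded at 3 × 10⁴ cells/well and assayed 24 h later. Cells were incubated overnight at 4 °C with 1 nmol/L ³H-GR125743 or ³H-mesulergine plus unlabeled test compound (1.28 nmol/L–100 μmol/L). They were then washed with ice-cold PBS and lysed (PBS, 20 mmol/L Tris-HCl, 1% Triton X-100, pH 7.4). Bound radioactivity was scintillation-counted, and IC50 came from nonlinear regression.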

[6] = Pharmacokinetic profiles in male hamsters; type: in vivo; details: hamster, serum
Procedure, shortened: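 Male hamsters, n = 3 per group, received test compound either at 20 mg/kg by oral gavage in 0.5% CMC-Na or at 10 mg/kg i.v. in 5% DMSO/10% cremophor EL/85% saline. Blood was drawn at 0, 0.5, 1, 2, 4, 6, 8, 10, 12 and 24 h, and serum was separated at 4000×g for 10 min. Serum levels were measured by LC/MS/MS. Parameters are averages of three runs.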

[7] = In vivo cholesterol-lowering assay in HFD-induced hyperlipidemic hamsters; set-up: species or system Syrian hamster; details: 21 days, vs HFD control
Procedure, shortened: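 Male Syrian hamsters (100–120 g) were acclimatized 7 days, then fed a high-fat diet (0.5% cholesterol) for 1 week. They were randomized to groups of n = 7. Test compound (30 mg/kg) or fenofibrate positive control (100 mg/kg) was given by daily oral gavage for 21 days; controls received 0.5% CMC-Na vehicle. After a 15 h fast, serum was taken under anesthesia and TC and LDL-C were measured by kit. Mean ± SEM.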

LDLR = assay: Western blot analysis of LDLR expression in HepG2 cells; type: cell-based, human; details: 5 μmol/L, 24 h
hERG channel = hERG channel (Homo sapiens, UniProt Q12809); assay: hERG testing; type: cell-based
Procedure, shortened: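 FluxOR thallium-flux assay in CHO-hERG-ZG cells kept under G418 and hygromycin B (100 μg/mL each). Cells were plated and held 30 min at RT in the dark, then 16–18 h at 37 °C. Dye loading ran 90 min at RT in the dark, then the medium was swapped for assay buffer and compound added for 20 min at RT in the dark. Fluorescence was recorded every 2 s to 10 s; stimulus buffer was added at 10 s, then recording continued every 1 s to 180 s.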

PCSK9 = PCSK9 ELISA in HepG2 cells; type: cell-based, human; details: read-out: IC50 of PCSK9 protein expression, 24 h
PCSK9 mRNA [8] = assay: Real-time PCR of PCSK9 mRNA in HepG2 cells; type: cell-based; details: Homo sapiens, HepG2, 24 h, read-out: IC50 of PCSK9 mRNA expression

Chain of dopamine D2 (P14416 whole entry): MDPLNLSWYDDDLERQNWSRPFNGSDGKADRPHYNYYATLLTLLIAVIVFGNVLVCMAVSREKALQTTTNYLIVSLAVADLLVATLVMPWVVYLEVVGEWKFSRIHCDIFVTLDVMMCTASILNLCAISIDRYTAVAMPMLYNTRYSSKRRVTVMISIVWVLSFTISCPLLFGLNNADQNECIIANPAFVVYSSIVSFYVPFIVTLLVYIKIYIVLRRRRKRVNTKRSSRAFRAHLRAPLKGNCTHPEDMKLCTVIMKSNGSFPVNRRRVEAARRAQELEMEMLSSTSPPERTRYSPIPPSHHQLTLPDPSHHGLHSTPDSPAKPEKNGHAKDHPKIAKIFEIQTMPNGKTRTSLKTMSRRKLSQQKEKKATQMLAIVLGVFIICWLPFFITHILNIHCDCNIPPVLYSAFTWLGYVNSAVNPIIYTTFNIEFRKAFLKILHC
Chain of serotonin 5-HT1B receptor (P28222 whole entry): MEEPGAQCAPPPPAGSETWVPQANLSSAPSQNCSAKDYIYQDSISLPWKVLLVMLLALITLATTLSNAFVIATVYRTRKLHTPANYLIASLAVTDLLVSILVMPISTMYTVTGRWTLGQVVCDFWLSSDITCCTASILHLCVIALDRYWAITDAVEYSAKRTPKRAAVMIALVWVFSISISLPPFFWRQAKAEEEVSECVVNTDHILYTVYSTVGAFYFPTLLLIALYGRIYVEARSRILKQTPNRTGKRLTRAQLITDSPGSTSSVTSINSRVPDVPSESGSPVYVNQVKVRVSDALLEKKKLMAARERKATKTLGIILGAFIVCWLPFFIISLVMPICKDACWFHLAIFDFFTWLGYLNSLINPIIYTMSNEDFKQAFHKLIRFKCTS
Chain of beta-1 adrenergic receptor (P08588 whole entry, species assumed): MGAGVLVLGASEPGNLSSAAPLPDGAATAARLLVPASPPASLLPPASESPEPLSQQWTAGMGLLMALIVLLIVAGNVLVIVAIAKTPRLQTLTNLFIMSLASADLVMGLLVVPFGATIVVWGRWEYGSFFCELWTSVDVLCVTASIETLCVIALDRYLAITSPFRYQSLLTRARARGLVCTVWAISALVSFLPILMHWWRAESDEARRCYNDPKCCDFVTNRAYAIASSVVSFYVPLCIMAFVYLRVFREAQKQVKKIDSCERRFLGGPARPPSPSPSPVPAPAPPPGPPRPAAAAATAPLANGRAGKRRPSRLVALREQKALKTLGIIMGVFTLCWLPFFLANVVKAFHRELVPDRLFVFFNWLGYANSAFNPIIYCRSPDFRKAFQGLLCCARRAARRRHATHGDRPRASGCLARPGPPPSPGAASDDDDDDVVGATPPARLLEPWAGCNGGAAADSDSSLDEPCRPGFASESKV
Chain of dopamine D1 (P21728 whole entry): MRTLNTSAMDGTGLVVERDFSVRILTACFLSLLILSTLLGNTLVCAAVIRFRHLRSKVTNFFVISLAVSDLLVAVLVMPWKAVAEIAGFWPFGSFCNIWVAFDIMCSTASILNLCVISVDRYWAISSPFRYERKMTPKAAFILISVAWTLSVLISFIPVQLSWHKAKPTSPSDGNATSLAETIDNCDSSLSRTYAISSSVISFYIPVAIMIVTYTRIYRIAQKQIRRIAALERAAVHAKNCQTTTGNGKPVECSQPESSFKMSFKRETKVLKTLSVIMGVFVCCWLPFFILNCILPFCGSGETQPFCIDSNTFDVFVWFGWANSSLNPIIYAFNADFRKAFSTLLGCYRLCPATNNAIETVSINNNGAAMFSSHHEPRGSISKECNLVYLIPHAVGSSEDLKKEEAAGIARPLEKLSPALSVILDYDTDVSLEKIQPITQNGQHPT
Chain of hERG channel (Q12809 whole entry): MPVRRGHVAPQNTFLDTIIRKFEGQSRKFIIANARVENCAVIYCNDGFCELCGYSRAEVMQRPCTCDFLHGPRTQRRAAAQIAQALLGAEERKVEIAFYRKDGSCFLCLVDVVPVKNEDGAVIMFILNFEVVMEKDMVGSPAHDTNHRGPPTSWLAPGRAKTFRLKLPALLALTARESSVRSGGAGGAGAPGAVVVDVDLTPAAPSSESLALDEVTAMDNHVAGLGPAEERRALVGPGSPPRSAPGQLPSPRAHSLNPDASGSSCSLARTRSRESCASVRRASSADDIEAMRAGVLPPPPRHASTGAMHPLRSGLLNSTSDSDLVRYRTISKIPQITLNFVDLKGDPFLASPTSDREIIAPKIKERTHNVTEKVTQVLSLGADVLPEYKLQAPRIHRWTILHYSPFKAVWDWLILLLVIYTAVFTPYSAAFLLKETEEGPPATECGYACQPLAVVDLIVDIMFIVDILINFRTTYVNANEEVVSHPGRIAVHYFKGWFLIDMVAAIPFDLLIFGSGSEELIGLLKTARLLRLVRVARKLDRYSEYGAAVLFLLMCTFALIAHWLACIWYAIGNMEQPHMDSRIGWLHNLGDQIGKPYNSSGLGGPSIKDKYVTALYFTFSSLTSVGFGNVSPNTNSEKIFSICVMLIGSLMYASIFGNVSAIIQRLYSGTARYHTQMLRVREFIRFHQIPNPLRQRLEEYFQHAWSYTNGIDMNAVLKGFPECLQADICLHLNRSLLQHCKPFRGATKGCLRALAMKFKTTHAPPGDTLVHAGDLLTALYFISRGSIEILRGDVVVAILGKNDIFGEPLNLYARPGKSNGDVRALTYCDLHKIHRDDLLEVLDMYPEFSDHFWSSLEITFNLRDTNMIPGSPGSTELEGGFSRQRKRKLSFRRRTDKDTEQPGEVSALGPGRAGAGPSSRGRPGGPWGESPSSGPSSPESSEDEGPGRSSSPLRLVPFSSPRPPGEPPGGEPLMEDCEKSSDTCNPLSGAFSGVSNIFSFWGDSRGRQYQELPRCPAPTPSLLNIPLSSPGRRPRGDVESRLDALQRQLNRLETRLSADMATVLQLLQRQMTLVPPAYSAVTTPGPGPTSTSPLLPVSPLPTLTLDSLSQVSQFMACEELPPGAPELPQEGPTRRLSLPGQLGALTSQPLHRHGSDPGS

COc1ccc2cc3[n+](cc2c1OC)CCc1cc2c(cc1-3)OCO2 [Berberine]
DiI-LDL uptake rate (compared to vehicle, mean±SEM) (HepG2 cells): 1.38±0.03
IC50 (PCSK9 mRNA [1]): 8.04 µM
reduction of LDL-C [2]: 25%
reduction of serum total cholesterol (TC) [2]: 29%
bioavailability (F) [3]: < 1%
oral bioavailability [3]: ~0%

COc1cc2c(cc1OCc1ccccc1F)C1Cc3c(n(CO)c4ccccc34)CN1CC2 (centres unmarked) [Compound 8, (2-((2-Fluorobenzyl)oxy)-3-methoxy-5,6,14,14a-tetrahydroindolo[3′,2′:4,5]pyrido[2,1-a]isoquinolin-9(8H)-yl)methanol]
DiI-LDL uptake rate (compared to vehicle, mean±SEM) (HepG2 cells): 1.04±0.04
IC50 [4]: > 100 µM
IC50 (dopamine D1): 5.56 ± 0.08 µM
IC50 (dopamine D2): 17.9 ± 0.86 µM
IC50 [5]: 47.2 ± 1.22 µM

COc1ccc2c(c1)c1c(n2CO)CN2CCc3cc(OC)c(OCc4ccc(F)cc4)cc3C2C1 (centres unmarked) [Compound 18, (2-((4-Fluorobenzyl)oxy)-3,12-dimethoxy-5,6,14,14a-tetrahydroindolo[3′,2′:4,5]pyrido[2,1-a]isoquinolin-9(8H)-yl)methanol]
IC50 [4]: ~100 µM
IC50 (dopamine D1): 1.71 ± 0.1 µM
IC50 (dopamine D2): > 100 µM
IC50 [5]: > 100 µM

COc1ccc2c(c1)c1c(n2CO)CN2CCc3cc(OC)c(OCC(F)(F)F)cc3C2C1 (centres unmarked) [Compound 21, (3,12-Dimethoxy-2-(2,2,2-trifluoroethoxy)-5,6,14,14a-tetrahydroindolo[3′,2′:4,5]pyrido[2,1-a]isoquinolin-9(8H)-yl)methanol]
DiI-LDL uptake rate (compared to vehicle, mean±SEM) (HepG2 cells): 1.45±0.04^∗∗
IC50 [4]: ~100 µM
IC50 (dopamine D1): 2.35 ± 0.07 µM
IC50 (dopamine D2): ~50 µM
IC50 [5]: > 100 µM

COc1ccc2c(c1)c1c(n2CO)CN2CCc3cc(OCc4ccccc4)c(OC)cc3C2C1 (centres unmarked) [Compound 22, (3-(Benzyloxy)-2,12-dimethoxy-5,6,14,14a-tetrahydroindolo[3′,2′:4,5]pyrido[2,1-a]isoquinolin-9(8H)-yl)methanol]
IC50 [4]: ≥ 100 µM
IC50 (dopamine D1): ~100 µM
IC50 (dopamine D2): ≥ 100 µM
IC50 [5]: 13.4 ± 0.51 µM
AUC(0-inf) ([6]; iv, 10 mg/kg): 2090 ng·h/mL
MRT ([6]; iv, 10 mg/kg): 4.13 h
clearance ([6]; iv, 10 mg/kg): 84.1 mL/min/kg
half-life ([6]; iv, 10 mg/kg): 3.61 h
bioavailability ([6]; oral, 20 mg/kg): 21.9%
AUC(0-inf) ([6]; po, 20 mg/kg): 1000 ng·h/mL
Cmax ([6]; po, 20 mg/kg): 169 ng/mL
MRT ([6]; po, 20 mg/kg): 10.3 h
half-life ([6]; po, 20 mg/kg): 6.35 h
reduction in serum LDL-C ([7]; 30 mg/kg oral gavage daily): 41.4%
reduction in serum TC ([7]; 30 mg/kg oral gavage daily): 36.7%
LDLR expression compared to DMSO (LDLR): 2.06 fold
IC50 (hERG channel): 7.99 µM
IC50 (PCSK9): 1.34 µM
IC50 (PCSK9 mRNA [8]): 1.1 µM

CC(C)OC(=O)C(C)(C)Oc1ccc(C(=O)c2ccc(Cl)cc2)cc1 [fenofibrate, reference compound]
decrease of serum LDL-C ([7]; p.o. 100 mg/kg daily): 79.4%
decrease of serum TC ([7]; p.o. 100 mg/kg daily): 71.3%
